Series [1] is described as follows: Cytotoxicity against MDBK cells after 48 to 96 hrs by MTT assay. The series is classed as cell-based, Bos taurus. As to conditions: cattle. A digest of the protocol:
(§1)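 Mock-infected MDBK (6×10^5 cells/mL, MEM-E with 10% horse serum) or BHK (1×10^6 cells/mL, MEM-E with 10% FBS) cells incubated with serial compound dilutions at 37 °C and 5% CO2. Viability measured by MTT after 48–96 h. CC50 by linear regression against untreated controls.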

Series [2] can be described thus: Antiviral activity against BVDV1 NADL ATCC VR-534 infected in MDBK cells assessed as inhibition of virus-induced cytopathogenicity after 3 to 4 days by MTT assay. The series is classed as functional, cell-based, Bovine viral diarrhea virus 1-NADL. As to conditions: Bovine viral diarrhea virus isolates and strains, ATCC VR-534, MDBK. A digest of the protocol: (§2)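 BHK (5×10^4/well) or MDBK (3×10^4/well) cells grown to confluent monolayers overnight, infected at m.o.i. 0.01 in maintenance MEM-Earl with 0.5% inactivated FBS. Serially diluted compounds added after 1 h. Viability read by MTT after 3–4 days at 37 °C. Values are expressed as % of untreated controls, and EC50 is derived by linear regression. Duplicate samples.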

The nature of series [3]: Cytotoxicity against BHK21 cells by MTT assay. The series is classed as cell-based, Mesocricetus auratus. The following applies: hamster, BHK-21 cells. A digest of the protocol: as §1
On the technique in general: Tetrazolium assays rely on reduction of a dye to a coloured formazan, in cell work by metabolically active cells.

Series [4] has as its system Yellow fever virus. As to the kind of experiment: Antiviral activity against Yellow fever virus 17D infected in BHK21 cells assessed as inhibition of virus-induced cytopathogenicity after 3 to 4 days by MTT assay. It counts as functional, cell-based. As to conditions: BHK-21.
The test system of series [5] is Mammalian orthoreovirus 1. As to the kind of experiment: Antiviral activity against Reovirus 1 3651 ATCC VR-214 infected in BHK21 cells assessed as inhibition of virus-induced cytopathogenicity after 3 to 4 days by MTT assay. The series is classed as functional, organism-based. As to conditions: Mammalian orthoreovirus 1, 3651 ATCC VR-214, BHK-21. The procedure, abridged:
as §2

A short description of series [6]: Cytotoxicity against african green monkey Vero 76 cells after 48 to 96 hrs by MTT assay. The series is classed as cell-based. The following applies: chlorocebus sabaeus.
For series [7], the system named is Coxsackievirus B5. As to the kind of experiment: Antiviral activity against Coxsackie virus type B5 Ohio-1 ATCC VR-29 infected in african green monkey Vero-76 cells assessed as reduction in viral plaque after 3 days by crystal violet staining. It counts as functional, organism-based. As to conditions: Enterovirus B, Ohio-1 ATCC VR-29, Vero 76, 72 h. A digest of the protocol:
(§3)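 Vero-76 monolayers (2×10^5 cells/well) infected for 2 h at 50–100 PFU/well. Unadsorbed virus removed. D-MEM with 1% inactivated FBS, 0.75% methylcellulose and serial compound dilutions added. Incubation at 37 °C for 3 days (CVB-5, HSV-1) or 5 days (RSV). Fixed and stained with 50% ethanol/0.8% crystal violet, then plaques counted. EC50 by linear regression versus untreated controls.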

Series [8] deals with Poliovirus 1. Kind of series: Antiviral activity against Polio virus type 1 strain sabin ATCC VR-1562 infected in african green monkey Vero-76 cells assessed as reduction in viral plaque after 2 days by crystal violet staining. It counts as functional, cell-based, Human poliovirus 1 strain Sabin. The following applies: Enterovirus C, ATCC VR-1562, Vero 76, 48 h.
The nature of series [9]: Antiviral activity against Human respiratory syncytial virus A2 ATCC VR-1540 infected in african green monkey Vero-76 cells assessed as reduction in viral plaque after 5 days by crystal violet staining. It counts as functional, cell-based. As to conditions: ATCC VR-1540, Vero 76, 120 h. The procedure, abridged: as §3
The subject of series [10] is Vesicular stomatitis Indiana virus. Kind of series: Antiviral activity against Vesicular stomatitis virus indiana ATCC VR-1540 infected in african green monkey Vero-76 cells assessed as reduction in viral plaque after 2 days by crystal violet staining. The series is classed as functional, organism-based. As to conditions: ATCC VR-1540, Vero 76, 48 h.
For series [11], the system named is Vaccinia virus. As to the kind of experiment: Antiviral activity against Vaccinia virus Elstree-Lister ATCC VR-1549 infected in african green monkey Vero-76 cells assessed as reduction in viral plaque after 3 days by crystal violet staining. The following applies: Orthopoxvirus vaccinia, Elstree-Lister ATCC VR-1549, Vero 76, 72 h. The series is classed as functional, organism-based.

The test system of series [12] is Human alphaherpesvirus 1. Kind of series: Antiviral activity against Herpes simplex virus type 1 KOS ATCC VR-1493 infected in african green monkey Vero-76 cells assessed as reduction in viral plaque after 3 days by crystal violet staining. The following applies: Human alphaherpesvirus 1, KOS ATCC VR1493, Vero 76, 72 h. The series is classed as functional, organism-based. The procedure, abridged:
as §3

For orientation: CC50 means the concentration that lowers cell viability or growth by half. One may read the EC50 as the midpoint of the concentration-response curve.

As to `C/C(=N\NC(N)=O)c1ccc2[nH]c(C3CCCCC3)nc2c1`, the CC50 in series [1], in [3] and in series [6] was above 100 µM in each case. Further, the EC50 in series [2] was 44 µM; in [4], above 100 µM; in series [5], above 100 µM; in [7], above 100 µM; in series [8] it was above 100 µM; in series [9] it was above 100 µM. For the same compound, the EC50 in [10], in [11] and in [12] was above 100 µM each time.

On to `C[C@@]1(O)[C@H](O)[C@@H](CO)O[C@H]1n1cnc2c(=O)[nH]c(N)nc21` [2'-B-METHYL-GUANOSINE], for which the CC50 in series [1] and in series [3] was above 10 µM in each case. Further, the 50% effective concentration (EC50) in [2] is 1.1 µM.

Turning to `CC(=O)c1ccc2[nH]c(-c3ccc(C(F)(F)F)cc3)nc2c1`, the CC50 in series [1], in series [3] and in series [6] was above 100 µM each time. Also, the half-maximal effective concentration (EC50) was 15 µM in series [2]; above 100 µM in series [4]; above 100 µM in [5]; above 100 µM in [7]; above 100 µM in [8]; above 100 µM in [9]. Also, the EC50 in [10], in [11] and in [12] was above 100 µM in each case.

`Cc1cc2nc(-c3cccc4ccccc34)[nH]c2cc1C`: in series [4], the EC50 worked out at 6 µM.

Turning to `C/C(=N\O)c1ccc2[nH]c(-c3ccccc3)nc2c1`, the CC50 in series [1], in series [3] and in series [6] was above 100 µM throughout. Besides, the EC50 in [2], in series [4], in [5], in [7], in series [8] and in series [9] was above 100 µM throughout. In addition, the EC50 in series [10], in series [11] and in series [12] was above 100 µM each time.

The compound `COc1ccc(-c2nc3cc(/C(C)=N/NC(N)=O)ccc3n2C2CCCCC2)cc1` came in with a cytotoxic concentration (CC50) in [1] of 54 µM. In series [2], the EC50 is above 54 µM.

Consider `CC(=O)c1ccc2[nH]c(-c3ccc(Cl)cc3)nc2c1`, for which the CC50 in series [1], in [3] and in series [6] was above 100 µM throughout. The EC50 in [2], in [4], in [5], in series [7], in [8] and in series [9] was above 100 µM each time. Also, the EC50 in series [10], in [11] and in [12] was above 100 µM throughout.

In the case of `C/C(=N\NC(N)=O)c1ccc2[nH]c(-c3ccoc3)nc2c1`, the cytotoxic concentration (CC50) in series [1], in [3] and in series [6] was above 100 µM throughout. Further, the EC50 in series [2] is 60 µM; in series [4], above 100 µM; in [5] it was above 100 µM; in [7], above 100 µM; in [8], above 100 µM; in [9] it was above 100 µM. For the same compound, the EC50 in series [10], in series [11] and in [12] was above 100 µM each time.

In the case of `Clc1ccc2c(c1)nc(Cn1nc3ccccc3n1)n2C[C@H]1CCCN2CCCCC12` (stereo not given in full), in series [9], the EC50 amounted to 0.03 µM.

In the case of `C/C(=N\NC(N)=O)c1ccc2c(c1)nc(-c1ccoc1)n2C1CCCCC1`, in series [1], the CC50 is above 100 µM. Also, the concentration for a half-maximal effect (EC50) in series [2] stood at 100 µM.

Turning to `COc1ccc(-c2nc3cc(/C(C)=N/NC(N)=O)ccc3[nH]2)cc1`, in [1], half-maximal cytotoxicity (CC50) was put at 25 µM. In addition, the EC50 in series [2] amounted to 11 µM.

As to `O=[N+]([O-])c1ccc2[nH]c(-c3ccccc3)nc2c1`, the EC50 in series [2] was 1.5 µM.

Regarding `Nc1nc2c(ncn2COCCO)c(=O)[nH]1` [ACYCLOVIR], the CC50 in series [6] is above 100 µM.

In the case of `COc1c(C)c2c(c(O)c1C/C=C(\C)CCC(=O)O)C(=O)OC2` [MYCOPHENOLIC ACID], in series [6], the CC50 is at least 12.5 µM. Besides, the EC50 in series [11] worked out at 1.5 µM.

Turning to `C/C(=N\NC(N)=O)c1ccc2c(c1)nc(-c1ccccn1)n2C1CCCCC1`, the CC50 in [1], in [3] and in series [6] was above 100 µM each time. Besides, the EC50 in [2], in series [4], in series [5], in [7], in series [8] and in [9] was above 100 µM throughout. Besides, the EC50 in [10], in [11] and in series [12] was above 100 µM each time.

For the compound `O=[N+]([O-])c1ccc(-c2nc3cc(Cl)c(Cl)cc3[nH]2)cc1`, the concentration giving a half-maximal response (EC50) in [11] is 0.1 µM.

Take `C[C@@]1(O)[C@H](O)[C@@H](CO)O[C@H]1n1ccc(N)nc1=O`: the CC50 in series [3] was above 100 µM. Besides, the EC50 in [5] is 16 µM.

For the compound `O=c1cnn([C@@H]2O[C@H](CO)[C@@H](O)[C@H]2O)c(=O)[nH]1` [6-AZAURIDINE], the CC50 in [6] is at least 12.5 µM. Also, the EC50 in series [9] is 1.2 µM.

For `COc1ccc(-c2nc3cc(/C(C)=N/O)ccc3[nH]2)cc1`, the CC50 in series [1] was 44 µM; in [3], 44 µM; in series [6] it was above 100 µM. For the same compound, the EC50 was above 44 µM in series [2]; above 44 µM in series [4]; above 100 µM in [5]; above 100 µM in series [7]; above 100 µM in [8]; above 100 µM in [11].

`CC(=O)c1ccc2[nH]c(/C=C/c3ccc([N+](=O)[O-])cc3)nc2c1`: the EC50 in series [2] amounted to 1.7 µM.

Take `C/C(=N\NC(N)=O)c1ccc2c(c1)nc(-c1ccc(C(F)(F)F)cc1)n2C1CCCCC1`: the CC50 in [1], in series [3] and in series [6] was above 100 µM each time. Further, the EC50 in [2], in series [4], in series [5], in series [7], in series [8] and in series [9] was above 100 µM each time. Further, the EC50 in series [10] and in series [11] was above 100 µM in each case.

As to `C/C(=N\NC(N)=O)c1ccc2c(c1)nc(-c1ccc(Cl)cc1)n2C1CCCCC1`, the CC50 in [1], in [3] and in series [6] was above 100 µM each time. Besides, the EC50 in series [2], in [4], in series [5], in series [7], in series [8] and in series [9] was above 100 µM throughout. Further, the EC50 in series [10], in [11] and in series [12] was above 100 µM each time.

As for `C/C(=N\O)c1ccc2[nH]c(-c3ccc(C(F)(F)F)cc3)nc2c1`, the CC50 in series [1] was determined as 55 µM. Further, in [2], the EC50 was above 55 µM.

With `C/C(=N\NC(N)=O)c1ccc2[nH]c(-c3ccc(Cl)cc3)nc2c1`, the CC50 in series [1], in series [3] and in [6] was above 100 µM each time. For the same compound, the EC50 in series [2], in series [4], in series [5], in series [7], in series [8] and in [9] was above 100 µM throughout. Also, the EC50 in series [10], in [11] and in [12] was above 100 µM each time.

Turning to `C#C[C@@]1(O)[C@H](O)[C@@H](CO)O[C@H]1n1ccc(N)nc1=O` [2'-ETHYNYL-D-CYTIDINE], in series [6], the CC50 is above 100 µM. In addition, the EC50 in series [7] came out at 27 µM; in series [8], 23 µM.

With `Nc1ccc(-c2nc3cc(Cl)ccc3[nH]2)c2ccccc12`, the EC50 in series [4] was 27 µM.

On to `CC(=O)Nc1ccc(/C=C/c2nc3cc(C(F)(F)F)ccc3[nH]2)cc1`, for which the concentration giving a half-maximal response (EC50) in series [9] turned out to be 1 µM.

For `Nc1ccc(-c2nc3cc(Cl)c(Cl)cc3[nH]2)c2ccccc12`, in series [4], the EC50 stood at 16 µM.

Values taken from ChEMBL document CHEMBL2034874, “5-acetyl-2-arylbenzimidazoles as antiviral agents. Part 4” (Eur J Med Chem, 2012).
